# Experimental data published in ChEMBL document CHEMBL3804769, “Antibacterial Diamines Targeting Bacterial Membranes” (J Med Chem, 2016).
# Calls of active or inactive are those of the source. The calls are words filed in the database; no cut-off is given here.
# Columns and labels:
# Escherichia coli = test: Antibacterial activity against Escherichia coli ANS1 incubated overnight by microbroth dilution method; assay type: functional
# Outline: (§1)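 Bacteria grown in LB medium. CLSI microbroth dilution in 96-well plates, overnight at 37 °C without shaking. MIC99 taken as the lowest concentration giving complete growth inhibition. Three independent determinations, reported as mean ± SD.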
# Staphylococcus aureus [1] = test: Antibacterial activity against Staphylococcus aureus RN4220 ATCC 35556 incubated overnight by microbroth dilution method; assay type: functional; outline: as §1
# Pseudomonas aeruginosa [2] = test: Antibacterial activity against Pseudomonas aeruginosa PAO1 ATCC 47085 incubated overnight by microbroth dilution method; assay type: functional; outline: as §1
# Staphylococcus aureus [3] = test: Bactericidal activity against Staphylococcus aureus RN4220 ATCC 35556 assessed as reduction in bacterial burden; assay type: functional, organism-based
# Outline: (§2)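 Overnight LB cultures of RN4220 or PAO1 washed and resuspended in PBS, then diluted 100-fold into LB (exponential phase) or 1% PBS (stationary phase). Compound added at 4× MIC99, and cultures shaken at 200 rpm at 37 °C. Viable counts taken by dilution plating on LB agar at 0, 2, 4 and 6 h.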
# Pseudomonas aeruginosa [4] = test: Bactericidal activity against Pseudomonas aeruginosa PAO1 ATCC 47085 assessed as reduction in bacterial burden; assay type: functional, organism-based; outline: as §2
# Pseudomonas aeruginosa [5] = test: Antibiofilm activity against Pseudomonas aeruginosa PAO1 ATCC 47085 after 24 hrs by crystal violet staining-based spectrophotometry; assay type: functional, organism-based
# Outline: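 PAO1 grown 2 h in LB at 37 °C with shaking, then diluted 1:1000 in 10% LB-PBS to 3 × 10⁵ CFU/mL. Inoculum mixed with serially diluted compound under pegged lids and incubated 24 h at 37 °C static. Peg biofilms washed, stained 15 min with 0.1% crystal violet, and dye eluted in 95% ethanol and read at 600 nm.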
# Pseudomonas aeruginosa [6] = test: Bactericidal activity against Pseudomonas aeruginosa PAO1 ATCC 47085 in stationary-phase assessed as reduction in bacterial burden at 4 times MIC99 after 4 hrs by time-kill assay; assay type: functional, organism-based
# Outline: (§3)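 Overnight cultures washed and resuspended in PBS, then diluted 100-fold into LB (exponential-phase model) or into 1% PBS (stationary-phase model). Test agent added at 4× MIC99. Incubated at 37 °C with shaking at 200 rpm. CFU counted on LB agar at 0, 2, 4 and 6 h.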
# Pseudomonas aeruginosa [7] = test: Bactericidal activity against Pseudomonas aeruginosa PAO1 ATCC 47085 in exponential-phase assessed as reduction in bacterial burden at 4 times MIC99 upto 6 hrs by time-kill assay; assay type: functional; outline: as §3
# Staphylococcus aureus [8] = test: Bactericidal activity against Staphylococcus aureus RN4220 ATCC 35556 in stationary-phase assessed as reduction in bacterial burden at 4 times MIC99 after 2 to 6 hrs by time-kill assay; assay type: functional, organism-based; outline: as §3
# Staphylococcus aureus [9] = test: Bactericidal activity against Staphylococcus aureus RN4220 ATCC 35556 in exponential-phase assessed as reduction in bacterial burden at 4 times MIC99 after 2 to 6 hrs by time-kill assay; assay type: functional, organism-based; outline: as §3
# Caenorhabditis elegans [10] = test: Toxicity in Caenorhabditis elegans N2 assessed as effect on viable eggs production treated at high concentration; assay type: organism-based; details: in vivo
# Outline: (§4)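 C. elegans N2 kept on NGM agar at 22 °C. Compound mixed into molten NGM agar at 64 μg/mL. L4 adults, L1 juveniles and synchronized eggs transferred onto test plates and held at 22 °C for 96 h. Death, development and egg production checked every 12 h.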
# Caenorhabditis elegans [11] = test: Toxicity in juvenile L1 stage of Caenorhabditis elegans N2 assessed as nematode death at 64 ug/ml incubated for 96 hrs measured every 12 hrs; assay type: organism-based; details: in vivo; outline: as §4
# Pseudomonas aeruginosa [12] = test: Antibiofilm activity against Pseudomonas aeruginosa PAO1 ATCC 47085 at < 1024 ug/ml after 24 hrs by crystal violet staining-based spectrophotometry; assay type: functional, organism-based
# Outline: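 PAO1 grown 2 h in LB at 37 °C with shaking, then diluted 1:1000 in 10% LB-PBS to 3 × 10⁵ CFU/mL and mixed with serially diluted compound. Biofilms grown on peg lids 24 h at 37 °C, static. Pegs washed, stained with 0.1% crystal violet for 15 min, dye eluted in 95% ethanol and read at 600 nm. Control was 10% LB-PBS.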
# Staphylococcus aureus [13] = test: Bactericidal activity against Staphylococcus aureus RN4220 ATCC 35556 in stationary-phase assessed as reduction in bacterial burden at 4 times MIC99 after 4 hrs by time-kill assay; assay type: functional; outline: as §2
# Pseudomonas aeruginosa [14] = test: Antibacterial activity against Pseudomonas aeruginosa PAO1 ATCC 47085 assessed as increase in outer membrane permeability at 4 times MIC99 by fluorescent probe 1-N-phenylnaphthylamine based fluorescence assay; assay type: functional, organism-based
# Outline: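 P. aeruginosa PAO1 from a culture at OD600 ~0.5, washed and resuspended in 5 mM HEPES pH 7.2. NPN added to 10 μM final and sodium azide to 10 mM final, then 30 min at room temperature in darkness. Compound added at 4× or 1× MIC99 and NPN fluorescence recorded continuously (ex 350/em 420 nm). Gentamicin at 4× MIC99 as positive control. Three independent experiments.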
Compound,MIC99 (Escherichia coli) [µg/mL],MIC99 (Staphylococcus aureus [1]) [µg/mL],MIC99 (Pseudomonas aeruginosa [2]) [µg/mL],also measured
S=C(NCCCCCCCCCCCCNC(=S)NC(c1ccccc1)c1ccccc1)NC(c1ccccc1)c1ccccc1,> 256,> 256,> 256,
O=[N+]([O-])c1ccc(O)c([N+](=O)[O-])c1,,,,Activity (Staphylococcus aureus [3]): Active; Activity (Pseudomonas aeruginosa [4]): Active
CN(C)[C@@H]1C(O)=C(C(N)=O)C(=O)[C@@]2(O)C(O)=C3C(=O)c4c(O)cccc4[C@@](C)(O)[C@H]3C[C@@H]12,,,,Activity (Pseudomonas aeruginosa [5]): Active
NCCCNCCCCNCCCN [SPERMINE],> 512,> 512,> 512,
Cl.Cl.O=C(NCCCNCCCCCNCCCNC(=O)NCc1ccccc1)NCc1ccccc1,64,107,213,
NCCCCNCCCN [SPERMIDINE],> 512,> 512,> 512,
Cl.Cl.O=C(NCCCNCCCCCNCCCNC(=O)NCC(c1ccccc1)c1ccccc1)NCC(c1ccccc1)c1ccccc1,4,18.7,26.7,
CC1(C)S[C@@H]2[C@H](NC(=O)[C@H](N)c3ccccc3)C(=O)N2[C@H]1C(=O)O [AMPICILLIN],,0.125,128,Activity (Pseudomonas aeruginosa [6]): inactive; Activity (Pseudomonas aeruginosa [7]): inactive; Activity (Staphylococcus aureus [8]): inactive; Activity (Staphylococcus aureus [9]): Active
Cl.Cl.S=C(NCCCNCCCCCNCCCNC(=S)NC(c1ccccc1)c1ccccc1)NC(c1ccccc1)c1ccccc1,6,6.7,13.3,
O=C(NCCCCCCCCCCCNC(=O)NCCC(c1ccccc1)c1ccccc1)NCCC(c1ccccc1)c1ccccc1,> 256,> 256,> 256,
GENTAMICIN [listing 1 of 2 here],,,,Activity (Caenorhabditis elegans [10]): Toxic; Activity (Caenorhabditis elegans [11]): Toxic
NC[C@H]1O[C@H](O[C@H]2[C@H](O)[C@@H](O[C@H]3O[C@H](CO)[C@@H](O)[C@H](N)[C@H]3O)[C@H](N)C[C@@H]2N)[C@H](O)[C@@H](O)[C@@H]1O [KANAMYCIN],8,8,32,Activity (Pseudomonas aeruginosa [6]): inactive; Activity (Pseudomonas aeruginosa [7]): inactive; Activity (Staphylococcus aureus [8]): inactive; Activity (Staphylococcus aureus [9]): Active; Activity (Pseudomonas aeruginosa [12]): inactive
CCn1cc(C(=O)O)c(=O)c2cc(F)c(N3CCNCC3)cc21 [NORFLOXACIN],0.25,0.5,0.5,Activity (Pseudomonas aeruginosa [7]): 4 deltalog10CFU/ml; Activity (Staphylococcus aureus [8]): inactive; Activity (Staphylococcus aureus [9]): Active; Activity (Pseudomonas aeruginosa [5]): Active; Activity (Staphylococcus aureus [13]): 2 deltalog10CFU/ml
COLISTIN,,> 16,< 0.125,Activity (Staphylococcus aureus [3]): Active; Activity (Pseudomonas aeruginosa [4]): Active
S=C(NCCCNCCCCNCCCNC(=S)NC(c1ccccc1)c1ccccc1)NC(c1ccccc1)c1ccccc1,6.2,3.8,10.4,
Cl.Cl.S=C(NCCCNCCCCCNCCCNC(=S)NCCC(c1ccccc1)c1ccccc1)NCCC(c1ccccc1)c1ccccc1,10,9.3,32,
O=c1[nH]cc(F)c(=O)[nH]1 [FLUOROURACIL],,,,Activity (Caenorhabditis elegans [10]): Toxic; Activity (Caenorhabditis elegans [11]): Toxic
Cl.Cl.S=C(NCCCNCCCCCNCCCNC(=S)NCc1ccccc1)NCc1ccccc1,32,32,256,
O=C(NCCCCCCCCCCCCNC(=O)NC(c1ccccc1)c1ccccc1)NC(c1ccccc1)c1ccccc1,> 256,> 256,> 256,
GENTAMICIN [listing 2 of 2 here],,,,Activity (Pseudomonas aeruginosa [14]): Active
Cl.Cl.O=C(NCCCNCCCCCNCCCNC(=O)Nc1ccccc1)Nc1ccccc1,> 256,> 256,> 256,
Cl.Cl.O=C(NCCCNCCCCCNCCCNC(=O)NCCC(c1ccccc1)c1ccccc1)NCCC(c1ccccc1)c1ccccc1,6,13.3,26.7,
Cl.Cl.O=C(NCCCNCCCCCNCCCNC(=O)NC(c1ccccc1)c1ccccc1)NC(c1ccccc1)c1ccccc1,6,10.7,13.3,
O=C(NCCCNCCCCNCCCNC(=O)NCC(c1ccccc1)c1ccccc1)NCC(c1ccccc1)c1ccccc1,4.4,11.3,18.6,
S=C(NCCCNCCCCNCCCNC(=S)NCCC(c1ccccc1)c1ccccc1)NCCC(c1ccccc1)c1ccccc1,10.4,4.9,29.2,
O=C(NCCCCCCCCCCCCNC(=O)NCC(c1ccccc1)c1ccccc1)NCC(c1ccccc1)c1ccccc1,> 256,> 256,> 256,
